Results as given in PMC9050340 (RSC Advances, 2020).
Values after ≈ are worked out from the molar mass of the structure shown.

How the values were obtained:
[1] = tested on: MDA-MB-231 cells; assay: Wound-healing scratch; assay type: cell-based, human; conditions: MDA-MB-231, 10 μM, HGF-induced, 24 h
Procedure, shortened: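 MDA-MB-231 cells grown overnight to confluent monolayers, scratched with a pipette tip, washed twice with PBS, then fresh RPMI. Test compound (10 μM, from 10 mM DMSO stock; DMSO ≤0.1%) added in serum-free defined medium with […] HGF, in triplicate, for 24 h. Cells fixed and Giemsa-stained; wound width imaged at 0 and 24 h. % migration calculated relative to DMSO control.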

[2] = tested on: MCF-7; assay: MTT antiproliferative; assay type: cell-based; conditions: Homo sapiens, MCF7, read-out: Cytotoxicity (IC50 μM) MCF-7
[3] = MTT antiproliferative; assay type: cell-based; conditions: human, MCF-10A cells (normal breast cell line)
[4] = DPPH radical scavenging activity assay; conditions: 30 min, room temperature, ethanol
Procedure, shortened: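 Test compound in absolute ethanol (2–100 μg mL−1; 40 μg mL−1 for screening), 1 mL mixed with 2 mL of freshly prepared DPPH (20 μg mL−1 in absolute ethanol). Incubated 30 min at room temperature in the dark, then absorbance read at 517 nm against an absolute ethanol blank. Ascorbic acid as positive control. % scavenging from blank versus sample absorbance; IC50 by nonlinear regression.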

[5] = cited from earlier work; for IC50, inhibition of oxidation of DPPH: from P. latifolia leaves

CC1(C)CC[C@]2(C(=O)O)CC[C@]3(C)C(=CC[C@@H]4[C@@]5(C)CC[C@H](O)C(C)(C)[C@@H]5CC[C@]43C)[C@@H]2C1 [Compound 10, oleanolic acid]
cell migration inhibition in wound-healing assay [1]: suppressed

C[C@@H]1O[C@@H](O[C@@H]2[C@@H](O)[C@H](OCCc3ccc(O)c(O)c3)O[C@H](CO)[C@H]2OC(=O)/C=C/c2ccc(O)c(O)c2)[C@H](O)[C@H](O)[C@H]1O [Compound 5, verbascoside]
IC50 [2]: 10.5 ± 0.52 µM
IC50 at 48 h [3]: 13.9 ± 0.69 µM
IC50, DPPH radical scavenging [4]: 17.50 ± 1.3 µg/mL (≈ 28 µM)

COc1cc(C2Oc3c(OC)cc(C=CC=O)cc3C(O)C2O)ccc1O (centres unmarked) [4′-hydroxy-8,3′-dimethoxy-6-acroleinylflavan-3,4-diol]
IC50, inhibition of oxidation of DPPH [5]: 22.5 µg/mL

CC(CO)c1cc2c(c(O)c1O)C1=CC(=O)CC(C)(C)C1(C)C=C2 (centres unmarked) [11,12,16-trihydroxy-2-oxo-5-methyl-10-demethyl-abieta-1,[10] and 6,8,11,13-pentene]
IC50 towards DPPH assay ([5]; from P. serratifolia): 20.4 ± 1.3 µg/mL (≈ 62.1 µM)

O=C1O[C@H]([C@@H](O)CO)C(O)=C1O [L-ascorbic acid, reference compound]
IC50, DPPH radical scavenging [4]: 10 ± 0.3 µg/mL (≈ 56.8 µM)

O=C1C[C@@H](c2ccc(O)cc2)Oc2cc(O)cc(O)c21 [naringenin]
IC50, inhibition of oxidation of DPPH [5]: 16.0 µg/mL
